Measurements from ChEMBL document CHEMBL4480366, “Rationally synthesized coumarin based pyrazolines ameliorate carrageenan induced inflammation through COX-2/pro-inflammatory cytokine inhibition” (Medchemcomm, 2019).
Active and inactive are the calls of the source. The calls are words filed in the database; no cut-off is given here.

Assays:
[1] = target: T1, Prostaglandin G/H synthase 1 (Ovis aries, UniProt P05979); assay: Inhibition of ovine COX1 using arachidonic acid as substrate preincubated for 10 mins followed by substrate addition and measured after 2 mins by ELISA
T1 sequence (P05979 whole entry): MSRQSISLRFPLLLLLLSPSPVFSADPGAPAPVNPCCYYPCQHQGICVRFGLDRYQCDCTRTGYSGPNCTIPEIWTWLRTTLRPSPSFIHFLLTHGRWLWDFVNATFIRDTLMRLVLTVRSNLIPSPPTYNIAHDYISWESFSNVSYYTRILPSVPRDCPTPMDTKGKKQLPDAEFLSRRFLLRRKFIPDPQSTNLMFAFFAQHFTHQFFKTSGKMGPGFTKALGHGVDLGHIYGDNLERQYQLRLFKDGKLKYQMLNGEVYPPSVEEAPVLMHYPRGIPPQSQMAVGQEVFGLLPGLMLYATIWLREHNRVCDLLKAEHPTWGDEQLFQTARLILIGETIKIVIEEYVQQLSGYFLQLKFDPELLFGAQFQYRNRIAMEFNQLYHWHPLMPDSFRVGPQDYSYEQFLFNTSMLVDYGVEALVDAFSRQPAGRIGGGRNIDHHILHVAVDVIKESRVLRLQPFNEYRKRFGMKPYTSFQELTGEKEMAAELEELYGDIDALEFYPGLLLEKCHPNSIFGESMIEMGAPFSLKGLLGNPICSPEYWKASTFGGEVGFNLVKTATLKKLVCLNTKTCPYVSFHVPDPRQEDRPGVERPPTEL
Summary of the method: (§1)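 The enzyme, heme and test compound (dissolved in DMSO) were preincubated for 10 min at 37 °C in 0.1 M Tris-HCl, pH 8, with 5 mM EDTA and 2 mM phenol. Arachidonic acid was added to 100 µM final. The reaction was stopped after 2 min with 1 M HCl, then reduced with saturated SnCl2 for 5 min at RT. PGF2α was quantified by EIA (18 h RT, Ellman's reagent 60 min, 410 nm).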

[2] = target: T2, Prostaglandin G/H synthase 2 (Ovis aries, UniProt P79208); assay: Inhibition of ovine COX2 using arachidonic acid as substrate preincubated for 10 mins followed by substrate addition and measured after 2 mins by ELISA; summary of the method: as §1
T2 sequence (P79208 whole entry): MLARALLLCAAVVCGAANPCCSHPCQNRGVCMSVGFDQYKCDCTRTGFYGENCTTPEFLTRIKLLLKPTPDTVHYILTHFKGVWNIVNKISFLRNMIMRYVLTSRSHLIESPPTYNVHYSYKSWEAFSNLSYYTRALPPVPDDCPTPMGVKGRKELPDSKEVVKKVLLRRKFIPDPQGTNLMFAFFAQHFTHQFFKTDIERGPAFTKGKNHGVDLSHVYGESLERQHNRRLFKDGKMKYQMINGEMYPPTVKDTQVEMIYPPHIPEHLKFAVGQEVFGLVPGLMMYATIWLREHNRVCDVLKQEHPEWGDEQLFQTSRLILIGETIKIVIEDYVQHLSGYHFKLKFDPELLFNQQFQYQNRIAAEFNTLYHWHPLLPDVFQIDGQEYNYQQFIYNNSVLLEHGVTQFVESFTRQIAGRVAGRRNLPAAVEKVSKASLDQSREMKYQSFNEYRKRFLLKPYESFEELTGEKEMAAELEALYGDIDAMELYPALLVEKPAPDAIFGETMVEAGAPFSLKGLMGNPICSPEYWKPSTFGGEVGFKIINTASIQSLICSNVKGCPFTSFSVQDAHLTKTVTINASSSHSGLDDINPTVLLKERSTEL

Erythrocyte [3] = assay: Anti-inflammatory activity in human erythrocytes assessed as inhibition of heat-induced hemolysis at 10 ug/ml relative to control; type: functional
Erythrocyte [4] = assay: Anti-inflammatory activity in human erythrocytes assessed as inhibition of heat-induced hemolysis at 25 ug/ml relative to control; type: functional
Erythrocyte [5] = assay: Anti-inflammatory activity in human erythrocytes assessed as inhibition of heat-induced hemolysis at 50 ug/ml relative to control; type: functional
Erythrocyte [6] = assay: Anti-inflammatory activity in human erythrocytes assessed as inhibition of heat-induced hemolysis at 100 ug/ml relative to control; type: functional
Erythrocyte [7] = assay: Anti-inflammatory activity in human erythrocytes assessed as inhibition of hypotonicity-induced hemolysis at 10 ug/ml relative to control; type: functional
Erythrocyte [8] = assay: Anti-inflammatory activity in human erythrocytes assessed as inhibition of hypotonicity-induced hemolysis at 25 ug/ml relative to control; type: functional
Erythrocyte [9] = assay: Anti-inflammatory activity in human erythrocytes assessed as inhibition of hypotonicity-induced hemolysis at 50 ug/ml relative to control; type: functional
Erythrocyte [10] = assay: Anti-inflammatory activity in human erythrocytes assessed as inhibition of hypotonicity-induced hemolysis at 100 ug/ml relative to control; type: functional
Rattus norvegicus [11] = assay: Anti-inflammatory activity Wistar rat assessed as inhibition of carrageenan-induced paw edema at 25 to 50 mg/kg pretreated 30 mins prior to carrageenan-induction and measured after 24 hrs by plethysmography; type: functional
Summary of the method: (§2)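 Male Wistar rats, 4–6 weeks old and weighing 150–200 g, were housed four per cage at 22–24 °C with standard food and water.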

Rattus norvegicus [12] = assay: Analgesic activity in Wistar rat assessed as reduction in acetic acid-induced abnormal writhing administered intraperitoneally 1 hr prior to acetic acid induction relative to control; type: functional; set-up: scale not given: the % may be the effect or the level left; summary of the method: as §2
[13] = In-vitro anti-inflammatory activity assessed as inhibition of heat-induced albumin (unknown origin) denaturation
[14] = In-vitro anti-inflammatory activity assessed as inhibition of heat-induced albumin (unknown origin) denaturation at 100 ug/ml
Erythrocyte [15] = assay: Anti-inflammatory activity in human erythrocytes assessed as inhibition of heat-induced hemolysis; type: functional, cell-based
Rattus norvegicus [16] = assay: Anti-inflammatory activity Wistar rat assessed as inhibition of carrageenan-induced paw edema at 25 to 50 mg/kg pretreated 30 mins prior to carrageenan-induction and measured after 0.5 to 24 hrs by plethysmography; type: functional, organism-based; settings: TDE = time-dependent effect; summary of the method: as §2
Rattus norvegicus [17] = assay: Anti-inflammatory activity Wistar rat assessed as reduction in TNF-alpha production at 25 mg/kg, ip pretreated 30 mins prior to carrageenan-induction and measured after 24 hrs post induction by immunoassay; type: functional, organism-based; summary of the method: as §2
Rattus norvegicus [18] = assay: Anti-inflammatory activity Wistar rat assessed as reduction in IL-6 production at 25 mg/kg, ip pretreated 30 mins prior to carrageenan-induction and measured after 24 hrs post induction by immunoassay; type: functional, organism-based; summary of the method: as §2
Rattus norvegicus [19] = assay: Anti-inflammatory activity Wistar rat assessed as reduction in IL-1beta production at 25 mg/kg, ip pretreated 30 mins prior to carrageenan-induction and measured after 24 hrs post induction by immunoassay; type: functional, organism-based; summary of the method: as §2
Rattus norvegicus [20] = assay: Analgesic activity in Wistar rat assessed as reduction in acetic acid-induced abnormal writhing administered intraperitoneally 30 mins after substance P injection followed by acetic acid induction after 30 mins; type: functional, organism-based; summary of the method: as §2
[21] = Inhibition of soyabean 5-LOX after 5 mins by spectrophotometric analysis; set-up: species or system Glycine max
[22] = Acute toxicity in Wistar rat assessed as induction of behavioural changes at 50 mg/kg, po administered as as single dose observed continuously during first 4 hrs followed by periodic monitoring for 24 hrs and subsequent observations at once or twice daily for 14 days; type: organism-based; settings: in vivo
Summary of the method: (§3)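 Rats of either sex were used, per OECD guidelines, housed four per cage at 22–24 °C with standard food and water. They were fasted 4 h before and 2 h after dosing. Compounds were given as a single oral dose, with an untreated control group. Animals were watched continuously for the first 4 h, then periodically to 24 h, then once or twice daily for 14 days.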

[23] = Acute toxicity in Wistar rat assessed as induction of irritation at 300 to 2000 mg/kg, po administered as as single dose observed continuously during 1 to 4 hrs; type: organism-based; settings: in vivo; summary of the method: as §3
[24] = Acute toxicity in Wistar rat assessed as induction of itching at 300 to 2000 mg/kg, po administered as as single dose observed continuously during 1 to 4 hrs; type: organism-based; settings: in vivo; summary of the method: as §3
[25] = Acute toxicity in Wistar rat assessed as induction of sneezing at 300 to 2000 mg/kg, po administered as as single dose observed continuously during 1 to 4 hrs; type: organism-based; settings: in vivo; summary of the method: as §3
[26] = Cardiotoxicity in Wistar rat assessed as effect on myocardium at 2000 mg/kg, po administered as as single dose observed continuously during first 4 hrs followed by periodic monitoring for 24 hrs and subsequent observations at once or twice daily for 14 days by hematoxylin and eosin staining-based assay; type: toxicity, organism-based; settings: in vivo
[27] = Hepatotoxicity in Wistar rat assessed as effect on liver at 2000 mg/kg, po administered as as single dose observed continuously during first 4 hrs followed by periodic monitoring for 24 hrs and subsequent observations at once or twice daily for 14 days by hematoxylin and eosin staining-based assay; type: toxicity, organism-based; settings: in vivo
[28] = Renal toxicity in Wistar rat assessed as effect on kidney at 2000 mg/kg, po administered as as single dose observed continuously during first 4 hrs followed by periodic monitoring for 24 hrs and subsequent observations at once or twice daily for 14 days by hematoxylin and eosin staining-based assay; type: organism-based; settings: in vivo
Erythrocyte [29] = assay: Anti-inflammatory activity in human erythrocytes assessed as inhibition of hypotonicity-induced hemolysis at 10 to 100 ug/ml relative to control; type: functional, cell-based
[30] = Acute toxicity in Wistar rat assessed as induction of behavioural changes at 50 to 2000 mg/kg, po administered as as single dose observed continuously during first 4 hrs followed by periodic monitoring for 24 hrs and subsequent observations at once or twice daily for 14 days; settings: in vivo

IC50 [1] [µM] | IC50 [2] [µM] | Compound | inhibition [13] | Activity (Erythrocyte [15]) | inhibition (Rattus norvegicus [16]) | inhibition (INH) (Rattus norvegicus [11]) [%] | Activity (Rattus norvegicus [17]) | Activity (Rattus norvegicus [18]) | Activity (Rattus norvegicus [19]) | Activity (Erythrocyte [29]) | also measured
> 30 | 0.23 | Cc1ccc(-c2ncc(Cl)cc2-c2ccc(S(C)(=O)=O)cc2)cn1 [ETORICOXIB] |  |  |  |  |  |  |  |  | inhibition at 10 µg/mL (Erythrocyte [3]): 65%; inhibition at 25 µg/mL (Erythrocyte [4]): 73%; inhibition at 50 µg/mL (Erythrocyte [5]): 78%; inhibition at 100 µg/mL (Erythrocyte [6]): 76%; inhibition at 10 µg/mL (Erythrocyte [7]): 52%; inhibition at 25 µg/mL (Erythrocyte [8]): 62%; inhibition at 50 µg/mL (Erythrocyte [9]): 66%; inhibition at 100 µg/mL (Erythrocyte [10]): 69%; inhibition (Rattus norvegicus [11]): Active; Activity (Rattus norvegicus [12]): 57.6%
> 30 | 4.37 | COc1ccccc1C1CC(c2cc3ccccc3oc2=O)=NN1C(C)=O (stereo not drawn) | Dose-dependent effect | Dose-dependent effect |  |  |  |  |  | Active | 
20 | 2.39 | CC(=O)N1N=C(c2cc3ccccc3oc2=O)CC1c1ccc(O)cc1 (stereo not drawn) | Dose-dependent effect | Dose-dependent effect | Tde | 55.43 | Active | Active | Active | Active | 
16.2 | 1.79 | CC(=O)N1N=C(c2cc3ccccc3oc2=O)CC1c1ccc([N+](=O)[O-])cc1 (stereo not drawn) | Dose-dependent effect | Dose-dependent effect | Tde | 52.17 | Active | Active | Active | Active | 
> 30 | 4.35 | COc1cc(C2CC(c3cc4ccccc4oc3=O)=NN2C(C)=O)cc(OC)c1OC (stereo not drawn) | Dose-dependent effect | Dose-dependent effect |  |  |  |  |  | Active | 
 |  | CC(=O)N1N=C(c2cc3ccccc3oc2=O)CC1c1ccc(Cl)cc1 (stereo not drawn) | Dose-dependent effect | Dose-dependent effect |  |  |  |  |  | Active | 
 |  | CC(=O)N1N=C(c2cc3ccccc3oc2=O)CC1c1ccccc1 (stereo not drawn) | Dose-dependent effect | Dose-dependent effect |  |  |  |  |  | Active | 

Compound | IC50 [1] [µM] | IC50 [2] [µM] | inhibition [13] | Activity (Erythrocyte [15]) | inhibition (Rattus norvegicus [16]) | inhibition (INH) (Rattus norvegicus [11]) [%] | Activity (Rattus norvegicus [17]) | Activity (Rattus norvegicus [18]) | Activity (Rattus norvegicus [19]) | Activity (Erythrocyte [29]) | also measured
COc1ccc(C2CC(c3cc4ccccc4oc3=O)=NN2C(C)=O)cc1 (stereo not drawn) | 22.4 | 0.41 | Dose-dependent effect | Dose-dependent effect | Tde | 67.39 | Active | Active | Active | Active | inhibition [14]: 70%; inhibition at 10 µg/mL (Erythrocyte [3]): 60%; inhibition at 25 µg/mL (Erythrocyte [4]): 63%; inhibition at 50 µg/mL (Erythrocyte [5]): 67%; inhibition at 100 µg/mL (Erythrocyte [6]): 69%; inhibition at 10 µg/mL (Erythrocyte [7]): 62%; inhibition at 25 µg/mL (Erythrocyte [8]): 63%; inhibition at 50 µg/mL (Erythrocyte [9]): 67%; inhibition at 100 µg/mL (Erythrocyte [10]): 68%; Activity (Rattus norvegicus [12]): 70.5%; Activity (Rattus norvegicus [20]): inactive; IC50 [21]: 12 µM; Activity [22]: Non-Toxic; Activity [23]: Toxic; Activity [24]: Toxic; Activity [25]: Toxic; Activity [26]: Non-Toxic; Activity [27]: Non-Toxic; Activity [28]: Non-Toxic; Activity [30]: Non-Toxic
